For two compounds, Ki results are on record in BindingDB's records for doi:10.1021/jm9704199 (Dupont Pharmaceuticals, 1998).

The structures appear in SMILES notation.

The experiment addresses Human immunodeficiency virus type 1 protease (Human immunodeficiency virus 1, UniProt Q72874). The experiment is described as follows: Inhibition of HIV protease, measured by assaying the cleavage of a fluorescent peptide substrate using HPLC. Summed up:
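HIV-1 protease activity followed as cleavage of a fluorescent peptide substrate, with products resolved and quantified by HPLC; Ki values reported.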

On to `CCCC(N=O)c1cccc(CN2C(=O)N(Cc3cccc(C(CCC)N=O)c3)[C@H](Cc3ccccc3)[C@H](O)[C@@H](O)[C@H]2Cc2ccccc2)c1` (some centres not stated), for which the Ki was 0.031 nM.
Then `CCC(N=O)c1cccc(CN2C(=O)N(Cc3cccc(C(CC)N=O)c3)[C@H](Cc3ccccc3)[C@H](O)[C@@H](O)[C@H]2Cc2ccccc2)c1` (stereo partly drawn) [(4R,5S,6S,7R)-4,7-dibenzyl-5,6-dihydroxy-1,3-bis({3-[1-(hydroxyimino)propyl]phenyl}methyl)-1,3-diazepan-2-one], with 0.031 nM.
